Reference: ChEMBL document CHEMBL1129498, “Azole endothelin antagonists. 2. Structure-activity studies” (J Med Chem, 1996)

Legend:
[1] = system: MMQ; assay: Inhibitory activity was evaluated by measuring the PI hydrolysis in MMQ cell line; assay type: functional, cell-based, Rattus norvegicus
Procedure, shortened: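 MMQ cells (0.4 × 10⁶ cells/mL) labeled 16 h with 10 µCi/mL [³H]myoinositol in RPMI, PBS-washed, then held 60 min in buffer A with protease inhibitors and 10 mM LiCl. Compound pre-incubated 5 min, then 1 nM ET-1 challenge for 30 min at 37 °C, stopped with chloroform-methanol. Total inositol phosphates extracted and taken from the aqueous phase by AG1-X8 anion-exchange batch chromatography.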

[2] = molecular target: T1, Endothelin-1 receptor (Rattus norvegicus, UniProt P26684); assay: Inhibitory activity was evaluated against ET- A Binding to Endothelin A receptor in MMQ cell homogenates; assay type: cell-free
T1 sequence (P26684 whole entry): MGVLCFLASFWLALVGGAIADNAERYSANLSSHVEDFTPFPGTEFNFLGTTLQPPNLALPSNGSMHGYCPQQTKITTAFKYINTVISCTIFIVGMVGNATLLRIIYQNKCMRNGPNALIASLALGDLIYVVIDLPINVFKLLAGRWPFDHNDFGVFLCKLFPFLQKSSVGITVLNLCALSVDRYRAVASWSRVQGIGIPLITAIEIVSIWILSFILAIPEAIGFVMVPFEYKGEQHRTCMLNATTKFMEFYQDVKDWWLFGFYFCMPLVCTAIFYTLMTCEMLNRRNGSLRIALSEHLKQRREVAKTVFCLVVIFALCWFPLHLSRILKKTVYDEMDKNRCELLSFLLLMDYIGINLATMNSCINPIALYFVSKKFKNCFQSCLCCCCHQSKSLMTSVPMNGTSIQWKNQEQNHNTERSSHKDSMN

[3] = molecular target: T2, Endothelin receptor type B (Sus scrofa, UniProt P35463); assay: Inhibitory activity was evaluated against ET- B Binding to Endothelin B receptor from porcine cerebellar membranes
T2 sequence (P35463 whole entry): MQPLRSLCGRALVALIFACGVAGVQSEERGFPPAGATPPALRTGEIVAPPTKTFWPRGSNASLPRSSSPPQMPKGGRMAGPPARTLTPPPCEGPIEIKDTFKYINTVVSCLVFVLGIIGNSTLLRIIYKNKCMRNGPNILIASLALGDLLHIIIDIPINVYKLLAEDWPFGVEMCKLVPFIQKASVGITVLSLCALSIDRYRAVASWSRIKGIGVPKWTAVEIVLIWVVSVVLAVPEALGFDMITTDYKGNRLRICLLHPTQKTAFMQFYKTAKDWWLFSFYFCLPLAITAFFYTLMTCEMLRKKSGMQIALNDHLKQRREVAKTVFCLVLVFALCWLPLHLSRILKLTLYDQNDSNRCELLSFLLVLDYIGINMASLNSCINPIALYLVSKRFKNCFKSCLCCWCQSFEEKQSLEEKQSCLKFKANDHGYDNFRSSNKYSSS

IC50 ([1]; Rattus norvegicus, MMQ) [nM] | IC50 [2] [nM] | IC50 [3] [nM] | IC50 ([1]; mmq) [nM] | Structure (SMILES)
4.1 | 11 | 34000 |  | Cc1[nH]c([C@@H](Cc2cn(C)c3ccccc23)NC(=O)[C@H](CC(C)C)NC(=O)NC2CCCCC2)nc1C(=O)O
53 | 16 | 30000 |  | Cc1oc([C@@H](Cc2cn(C)c3ccccc23)NC(=O)[C@H](CC(C)C)NC(=O)Nc2ccccc2)nc1C(=O)O
3.6 | 5.9 | 34000 |  | Cc1oc([C@@H](Cc2cn(C)c3ccccc23)NC(=O)[C@H](CC(C)C)NC(=O)N2CCc3ccccc32)nc1C(=O)O
87 | 60 | 42000 |  | Cc1[nH]c([C@@H](Cc2cn(C)c3ccccc23)NC(=O)[C@H](CC(C)C)NC(=O)NC2CCCCCC2)nc1C(=O)O
1.3 | 7.6 | 37000 |  | Cc1[nH]c([C@@H](Cc2cn(C)c3ccccc23)NC(=O)[C@H](CC(C)C)NC(=O)Nc2ccccc2)nc1C(=O)O
6.1 | 5.7 | 35000 |  | Cc1oc([C@@H](Cc2cn(C)c3ccccc23)NC(=O)[C@H](CC(C)C)NC(=O)N2CCOC23CCCCC3)nc1C(=O)O
8.6 | 26 | 22000 |  | Cc1[nH]c([C@@H](Cc2cn(C)c3ccccc23)NC(=O)[C@H](CC(C)C)NC(=O)NC2CCCC(C)C2)nc1C(=O)O (stereo partly drawn)
0.9 | 33 | 66000 |  | Cc1oc([C@@H](Cc2cn(C)c3ccccc23)NC(=O)[C@H](CC(C)C)NC(=O)N2CCCc3ccccc32)nc1C(=O)O
26 | 17 | 2400 |  | Cc1oc([C@@H](Cc2cn(C)c3ccccc23)NC(=O)[C@H](CC(C)C)NC(=O)Nc2ccccc2F)nc1C(=O)O
 | 29 | 8300 | 16 | Cc1[nH]c([C@@H](Cc2cn(C)c3ccccc23)NC(=O)[C@H](CC(C)C)NC(=O)NC2CC3CCC2C3)nc1C(=O)O (stereo in doubt; 14o)
 | 19 | 9500 | 36 | Cc1[nH]c([C@@H](Cc2cn(C)c3ccccc23)NC(=O)[C@H](CC(C)C)NC(=O)NC2CC3CCC2C3)nc1C(=O)O (stereo in doubt; 14p)
